# ChEMBL document CHEMBL2390852, “Anti-influenza active and low toxic N-phenyl-substituted β-amidoamidines structurally related to natural antibiotic amidinomycin” (Bioorg Med Chem Lett, 2013)
# The source made the active and inactive calls. The calls are words filed in the database; no cut-off is given here.
# Columns and labels:
# [1] = Cytotoxicity against dog MDCK cells after 48 hrs by MTT assay; format: cell-based, Canis lupus familiaris
# Summary of the method: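 MDCK cells were incubated with compound at various concentrations for 48 h. CC50 is the concentration causing 50% reduction of cell viability. Values are means of 2–4 separate experiments.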
# Influenza A virus [2] = experiment: Antiviral activity against 100 infective dose of influenza A virus A/St. Petersburg/34/72 (H3N2) infected in dog MDCK cells assessed as virus-induced cytopathic effect after 48 hrs; format: functional, organism-based
# Summary of the method: (§1)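 MDCK cells in maintenance medium were infected with 1 infective dose or 100 doses, where 1 dose induced 50 3% cell death under standard conditions. Cells were incubated with compound at various concentrations for 48 h at 37 °C in 5% CO2. CPE was scored against cell and virus controls, and EC50 is the concentration giving 50% inhibition of CPE. Values are means of 2–4 separate experiments.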
# [3] = system: influenza A virus A/St. Petersburg/34/72 (H3N2); experiment: Therapeutic index, ratio of CC50 for dog MDCK cells to EC50 for 1 infective dose of influenza A virus A/St. Petersburg/34/72 (H3N2); format: cell-based; conditions: read-out: Ratio CC50/EC50
# Influenza A virus [4] = experiment: Antiviral activity against 1 infective dose of influenza A virus A/St. Petersburg/34/72 (H3N2) infected in dog MDCK cells assessed as virus-induced cytopathic effect after 48 hrs; format: functional, organism-based; summary of the method: as §1
# [5] = system: influenza A virus A/St. Petersburg/34/72 (H3N2); experiment: Therapeutic index, ratio of CC50 for dog MDCK cells to EC50 for 100 infective dose of influenza A virus A/St. Petersburg/34/72 (H3N2; format: cell-based; conditions: read-out: Ratio CC50/EC50
# H3N2 subtype [6] = experiment: Antiviral activity against Influenza A virus (A/Aichi/2/1968(H3N2))-infected in Balb/c mouse at 0.1 LD50/dose, sc for 5 times measured after 7 to 14 days; format: functional, organism-based
# Summary of the method: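 Balb/c mice of both sexes, 10 per group, were infected intranasally with mouse-adapted virus. […] Vehicle controls received the same schedule. Survivors were counted on days 7 and 14.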
# H3N2 subtype [7] = experiment: Antiviral activity against Influenza A virus (A/Aichi/2/1968(H3N2))-infected in Balb/c mouse at </= 100 mg/kg, sc after 7 to 14 days; format: functional, organism-based; set-up: dose 100 mg/kg
# [8] = Acute toxicity in sc dosed Balb/c mouse after 5 days; format: organism-based; conditions: in vivo
# Summary of the method: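 Male Balb/c mice, four per group, given single SC doses rising from 1000 to 4000 mg/kg in 500 mg/kg steps, in saline/DMSO 4:1 (200 µL total). LD50 was taken as the dose giving 50% mortality, with toxicity estimated in a 5 days test.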
# Mus musculus [9] = experiment: Sub-acute toxicity in Balb/c mouse assessed as change in body weight at 300 mg/kg, sc administered for 6 days measured on day 10; format: organism-based; set-up: dose 300 mg/kg, route subcutaneous; conditions: in vivo, 144 h
# Summary of the method: (§2)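 Four mice, two of each sex, were given 300 mg/kg SC daily for 6 days. Behaviour and body weight were assessed at day 10.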
# Mus musculus [10] = experiment: Sub-acute toxicity in Balb/c mouse assessed as survival at 1000 mg/kg, sc after 10 days; format: organism-based; set-up: dose 1000 mg/kg, route subcutaneous; conditions: in vivo, 240 h
# Summary of the method: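 Four male Balb/c mice each received a single SC dose of 1000 mg/kg in saline/DMSO 4:1. Survival was followed for at least 10 days.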
# Mus musculus [11] = experiment: Sub-acute toxicity in Balb/c mouse assessed as behavioural change at 300 mg/kg, sc administered for 6 days measured on day 10; format: organism-based; set-up: dose 300 mg/kg, route subcutaneous; conditions: in vivo, 144 h; summary of the method: as §2
# Influenza A virus [12] = experiment: Antiviral activity against influenza A virus A/St. Petersburg/34/72 (H3N2) infected in dog MDCK cells using chicken erythrocytes by hemadsorption assay; format: functional, organism-based
# Summary of the method: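 Hemadsorption of chicken erythrocytes was used alongside the CPE read-out on infected MDCK cells after 48 h compound incubation at 37 °C in 5% CO2. The results of the two assays were averaged.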
Compound,CC50 at 48 h [1],EC50 (Influenza A virus [2]),selectivity ratio [3],EC50 (Influenza A virus [4]),selectivity ratio [5],Activity (H3N2 subtype [6]),Activity (H3N2 subtype [7]),LD50 at 120 h [8],Activity (Mus musculus [9]),Activity (Mus musculus [10]),Activity (Mus musculus [11]),Activity (Influenza A virus [12])
CC(=O)N(CC(C)/C(=N\c1ccccc1)Nc1ccccc1)c1ccccc1 (racemic),153 µM,≥ 200 µM,2.25,68 µM,–,–,–,–,–,–,–,–
CCCCCCCCCCCCCCCCCC(=O)N(CC(C)/C(=N\c1ccccc1)Nc1ccccc1)c1ccccc1 (racemic),1240 µM,72 µM,80,15.6 µM,17,–,–,–,–,–,–,–
CCCCCCCCCCCCC(=O)N(CC(C)/C(=N\c1ccccc1)Nc1ccccc1)c1ccccc1.Cl (racemic),890 µM,27.8 µM,128,6.95 µM,32,Active,inactive,4000 mg/kg,–,–,–,–
CC(CNc1ccccc1)/C(=N\c1ccccc1)Nc1ccccc1 (racemic),85 µM,≥ 200 µM,–,≥ 200 µM,–,–,–,–,–,–,–,–
CC(CN(C(=O)c1ccccc1)c1ccccc1)/C(=N\c1ccccc1)Nc1ccccc1 (racemic),286 µM,≥ 200 µM,< 2.85,> 100 µM,–,–,–,–,–,–,–,–
CCCCCCCCC(=O)N(CC(C)/C(=N\c1ccccc1)Nc1ccccc1)c1ccccc1.Cl (racemic),247 µM,1.98 µM,260,0.95 µM,125,Active,inactive,3000 mg/kg,Non-toxic,Non-toxic,Non-toxic,Active
CCCCCCCCCCC(=O)N(CC(C)/C(=N\c1ccccc1)Nc1ccccc1)c1ccccc1.Cl (racemic),936 µM,7.3 µM,514,1.82 µM,128,Active,inactive,3500 mg/kg,–,–,–,Active
CC(N)C12CC3CC(CC(C3)C1)C2 (stereo not drawn) [RIMANTADINE],1400 µM,43.5 µM,256,5.45 µM,32,–,Active,175 mg/kg,–,–,–,–
CCCC(=O)N(CC(C)/C(=N\c1ccccc1)Nc1ccccc1)c1ccccc1 (racemic),216 µM,98 µM,9,24 µM,2.2,–,–,–,–,–,–,–
"N=C(N)CCNC(=O)[C@@H]1CC[C@H](N)C1 [(1R,3S)-AMIDINOMYCIN]",–,–,–,–,–,–,–,10 mg/kg,–,–,–,–
